Screening data as filed in PubChem BioAssay.
This is a sample that favours compounds with a hit; in the whole collection about 1.8% have one here.
Tn7 DDE FP = inhibitors of Tn7 peptide binding to fibrin DD(E), primary screen, biochemical, fluorescence polarization, human fibrin, Tn7 probe; AID 720508, 2013; 0.13% of 370,000 active; FP displacement of FITC-Tn7 peptide from fibrin DD(E); 0% = median of compound wells per plate; inhibition, % at 8.3 µM;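 active = inhibition above the mean of compounds falling within the control limits plus 3 SD of them, cut at about 14% in these data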;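 also: 0% = plate median of compound wells and 100% = 10 µM Aha-Tn7 peptide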
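Assay system: Human clot-derived fibrin DD(E) complex | Buffer or medium: Tris/NaCl/CaCl2 buffer, pH 7.8 | Repeats: One replicate per compound | Benchmarks: Aha-Tn7 high control | Measure: % inhibition scaled between sample-field median and high-control FP | Schedule: 10 min plus 3 h, room temperature | Signal: Fluorescence polarization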
ARNT-TACC3 inh = disruptors of ARNT/TACC3 protein interaction, primary screen, biochemical, AlphaScreen, single concentration; AlphaScreen His-ARNT PAS-B/GST-TACC3 binding, luminescence; TACC3 fragment carries E629A point mutation; Transforming acidic coiled-coil-containing protein 3 (Homo sapiens), Q9Y6A5; inhibition, % at 9.99 µM; 0.66% of 390,000 active;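 active = mean inhibition of replicates at least 50% and at least half of replicates each reaching 50%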;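 also: 0% = complete ARNT plus TACC3 wells and 100% = ARNT alone without TACC3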
CAL PDZ FP-1 = CAL PDZ peptide-binding inhibitors, primary screen, biochemical, fluorescence polarization, Cer-tagged CAL PDZ, HTS | Golgi-associated PDZ and coiled-coil motif-containing protein (Homo sapiens), Q9HD26 | purified CAL PDZ, TMR-peptide fluorescence polarization, 1 h | inhibition, % at 20 µM | 0.02% of 330,000 active | AID 504414, 2011;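 active = highest replicate inhibition of at least 40%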;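 also: plate controls were DMSO neutral control wells for no effect and unlabeled competitor peptide control wells for full effect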
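Material: tagged CAL PDZ domain; buffer or medium: 25 mM sodium phosphate pH 7.4, 150 mM NaCl, TCEP, IgG, Thesit; compound dosing: single point, 20 µM; schedule: 1 h incubation at room temperature before polarization reading; measured by: FP readout, S and P plane fluorescence; read-out basis: percent inhibition from loss of millipolarization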
CAL PDZ FP-2 = untagged CAL PDZ binding inhibitors, primary screen, biochemical, fluorescence polarization, HTS | Golgi-associated PDZ and coiled-coil motif-containing protein (Homo sapiens), Q9HD26 | purified CAL PDZ, TMR-peptide fluorescence polarization, 1 h | inhibition, % at 24.9 µM | 0.92% of 300,000 active;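 active = mean inhibition of at least 30% with at least half of replicates also reaching 30%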;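 also: 0% = DMSO neutral control and 100% = excess unlabeled competitor peptide PRC23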
GRK2 aptamer HTS = compounds blocking aptamer binding on GRK2 – biochemical, human GRK2, bead flow cytometry, HTS, primary screen. Beta-adrenergic receptor kinase 1 (Homo sapiens), P25098. FAM-aptamer displacement from GRK2. inhibition of aptamer binding, % at 10 µM. 0.59% of 330,000 active;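 active = inhibition of aptamer binding above 40%, roughly 3 SD of noise, on plates passing a quality check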;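 also: median bead fluorescence of bound FAM aptamer so fluorescent compounds give negative values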
Target sequence (P25098 whole entry, looked up): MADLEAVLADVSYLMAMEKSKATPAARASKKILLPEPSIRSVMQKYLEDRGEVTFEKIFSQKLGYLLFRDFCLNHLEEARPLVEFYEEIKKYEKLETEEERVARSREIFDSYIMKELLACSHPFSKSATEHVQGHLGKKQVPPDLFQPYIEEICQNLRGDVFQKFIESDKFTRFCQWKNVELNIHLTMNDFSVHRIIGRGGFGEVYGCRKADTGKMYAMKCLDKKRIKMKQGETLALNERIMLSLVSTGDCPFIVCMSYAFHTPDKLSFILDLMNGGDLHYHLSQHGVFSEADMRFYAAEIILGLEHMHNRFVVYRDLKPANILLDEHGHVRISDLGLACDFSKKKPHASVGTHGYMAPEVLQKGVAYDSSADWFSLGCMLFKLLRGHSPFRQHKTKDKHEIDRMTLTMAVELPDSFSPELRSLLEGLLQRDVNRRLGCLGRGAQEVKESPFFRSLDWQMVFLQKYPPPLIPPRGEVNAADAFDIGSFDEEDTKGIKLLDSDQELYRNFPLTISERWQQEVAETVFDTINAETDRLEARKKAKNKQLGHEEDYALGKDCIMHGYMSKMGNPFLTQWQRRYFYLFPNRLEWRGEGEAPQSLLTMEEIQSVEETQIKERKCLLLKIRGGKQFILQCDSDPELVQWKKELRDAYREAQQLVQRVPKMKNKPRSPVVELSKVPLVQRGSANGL
Tn6 DDE FP = inhibitors of Tn6 peptide binding to fibrin DD(E), primary screen, biochemical, fluorescence polarization, human fibrin, Tn6 probe; Fibrinogen beta chain (Homo sapiens), P02675; Fibrin DD(E) TRITC-Tn6 fluorescence polarization displacement; inhibition, % at 8.3 µM; 0.21% of 370,000 active; AID 720509, 2013;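 active = inhibition above a per-campaign cutoff: mean of compounds within control limits plus 3 SD, cut at about 15% in these data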;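 also: 0% = median of all compound wells on the plate and 100% = blocking peptide control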
GRK2 CP1 = GRK2 aptamer-displacing inhibitors, retest, confirmation, biochemical, cherry pick 1, bead flow cytometry. 4% of 2,000 active. shares compounds with GRK2 aptamer HTS. AID 504451, 2011. aptamer displacement, % at 10 µM. bead-bound GRK2, FAM-aptamer displacement;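 active = aptamer displacement above 40%, near three times the noise of non-fluorescent compounds, on plates passing quality checks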;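 also: negative values mostly reflect intrinsic compound fluorescence rather than true enhancement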
FAM quench CP1 = aptamer fluorescence quenching in GRK2 counter-screen. AID 504580. shares compounds with GRK2 aptamer HTS. Carboxyfluorescein RNA aptamer on beads, flow cytometry quenching; active compounds read low. fluorescence response (% of DMSO), % at 10 µM. 2,000 tested, under 10 active;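 active = compounds that quench the bead-bound fluorescent RNA probe, cutting fluorescence to under half of the solvent control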;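 also: counterscreen run without GRK2 so only probe quenching by compound is measured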
Numbers without * were called inactive; . = not tested or not shown.

SMILES	Tn7 DDE FP	ARNT-TACC3 inh	CAL PDZ FP-1	CAL PDZ FP-2	GRK2 aptamer HTS	Tn6 DDE FP	GRK2 CP1	FAM quench CP1
NS(=O)(=O)c1ccc(NC(=S)NC(=O)/C=C/c2cccs2)cc1	-2	-1	-1	0	0	3	.	.
Cc1cc(F)ccc1NC(=O)C1CSC2(C)CCC(=O)N12 (stereo not drawn)	7	2	-2	1	0	-1	.	.
Cc1cc(C)nc(SCNC(=O)c2ccccc2)n1	5	-8	.	0	48*	4	-2	99
CCOc1ccc(C(=O)N[C@H](C(=O)NC2CCCCC2)C(C)C)cc1	2	.	.	.	.	-3	.	.
CN(C)c1ccc(C(CC(=O)c2ccccc2)C2CCCCC2=O)cc1 (stereo not drawn)	-1	-2	0	0	4	-2	.	.
CN(C)CCCN(C(=O)c1ccc(S(=O)(=O)N2CCCCC2)cc1)c1nc2cc3c(cc2s1)OCO3	2	11	0	-4	15	-1	-14	101
O=C(C[C@@H]1C[C@H]2c3cc(NC(=O)Nc4ccccc4)ccc3O[C@H]2[C@H](CO)O1)NC1CCCCC1	.	-2	.	.	.	.	.	.
O=C(O)c1ccc(-n2cccc2/C=C2/NC(=O)N(c3ccccc3)C2=O)cc1	-1	-3	-1	3	73*	-2	36	94
CCOC(=O)C1CCCN(CCC(C)c2ccccc2)C1 (stereo not drawn)	-8	-1	-2	-2	78*	-5	2	102
CSc1ccc(CN(C)C(=O)c2cc(=O)[nH]c3ccccc23)cc1	4	10	-2	-4	0	2	.	.
COc1ccc(S(=O)(=O)N(C)C(C)CCc2ccco2)cc1 (stereo not drawn)	4	-2	-1	-2	0	11	.	.
O=C(Nc1nnc(-c2ccccc2Cl)o1)c1ccc(S(=O)(=O)N2CCCCCC2)cc1	.	.	.	.	3	.	.	.
COc1ccc(NC(=O)N(C)C[C@@H]2Oc3ncc(C#CCC(C)C)cc3C(=O)N([C@@H](C)CO)C[C@@H]2C)cc1	.	2	.	.	.	.	.	.
CCOc1ccc(NC(=O)CN(C)C(=O)COc2cccc3c2OC(C)(C)C3)cc1OCC	5	.	1	-1	98*	4	0	96
O=Cc1ccc(OCC(=O)Nc2ccccc2-c2ccccc2)cc1	-3	0	-1	-2	61*	-1	-5	130
CCc1noc(C)c1C(=O)NNC(=O)COc1ccccc1C	4	-4	-1	0	3	7	.	.
CCN(CC)C(=O)N1CCN(C(=O)N(CC)CC)CC1	8	-1	-2	-3	0	4	.	.
CCC(C)NC(=O)Cn1cnc2sc(C)cc2c1=O (stereo not drawn)	7	4	1	1	43*	-1	1	100
Cc1cc(C(=O)N/N=C\c2cc(C(C)(C)C)ccc2O)n[nH]1	.	43	-3	-2	0	.	.	.
Cc1ccc(C)c(NC(=S)N(CCN(C)C)C(C)c2ccccn2)c1 (stereo not drawn)	-6	39	-1	-3	0	-5	.	.
COc1ccc(OC)c(-n2c(SC)nnc2-c2c[nH]c3ccccc23)c1	1	-4	-3	0	100*	1	-3	99
COc1ccc(NC(=O)c2ccccc2NC(=O)CSc2ccc(Cl)cc2)cc1	4	-11	0	0	47*	5	0	106
CCc1nnc(NC(=O)CSc2nnc(-c3ccc(O)cc3)n2C)s1	-4	-6	-2	0	37	6	-5	102
Cc1cc(N/C=C/C(=O)c2ccc(Br)cc2)no1	2	0	-2	-2	77*	-2	-2	99
CCOC(=O)Nc1ccc2c(c1)nc(CN1CCN(C(C)=O)CC1)n2C	3	1	-1	-1	68*	5	0	104
SMILES	Tn7 DDE FP	ARNT-TACC3 inh	CAL PDZ FP-1	CAL PDZ FP-2	GRK2 aptamer HTS	Tn6 DDE FP	GRK2 CP1	FAM quench CP1
CCC(=O)Oc1ccc2c(C)cc(=O)oc2c1C(=O)CC	-7	-6	0	.	100*	1	3	101
O=[N+]([O-])c1cccc2c(S(=O)(=O)N3CCOCC3)cccc12	-3	1	-1	-2	89*	-6	14	100
Cc1cc(C)cc(C(=O)Nc2cccnc2)c1	0	1	.	-6	82*	0	-2	99
CCCn1c(=N)c(C(=O)NCc2ccc3c(c2)OCO3)cc2c(=O)n3cccc(C)c3nc21	2	3	-1	.	78*	2	-2	93
O=C1NN(c2ccccc2)C(=O)/C1=C/c1ccc(-c2ccc(Cl)c(C(=O)O)c2)o1	4	2	-1	-6	.	1	.	.
Cc1cc(NCCCCCCCNc2cc(C)nc3cc([N+](=O)[O-])ccc23)c2ccc([N+](=O)[O-])cc2n1	-15	-1	-1	-3	.	-17	.	.
CCCC(=O)Nc1ccc2c(c1)C(=O)N(C)C[C@@H](OC)[C@@H](C)CN(Cc1nccs1)[C@H](C)CO2	.	-3	.	.	.	.	.	.
C[C@@H]1CN([C@H](C)CO)C(=O)c2cc(NC(=O)c3ccncc3)ccc2O[C@@H](C)CCCCO[C@@H]1CN(C)S(=O)(=O)c1cccs1	.	-2	.	.	.	.	.	.
O=C(Cc1ccncc1)N[C@@H]1CC[C@H](CCn2cc(-c3ccccc3F)nn2)O[C@@H]1CO	.	1	.	.	.	.	.	.
